Reference: ChEMBL document CHEMBL3351380, “Antioxidant and antimicrobial studies on fused-ring pyrazolones and isoxazolones” (Bioorg Med Chem, 2014)
≈ marks a conversion by molar mass, not a printed value. Calls of active or inactive are those of the source. No cut-off for these calls is given here.

Assays:
[1] = tested on: Candida albicans; experiment: Antifungal activity against Candida albicans assessed as zone of inhibition at 100 ug/ml by agar well diffusion method; format: functional; conditions: for zone of inhibition at 100 µg/mL: read-out: IZ
Procedure, shortened: (§1)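 For the agar well diffusion screen, samples at 100 µg/mL were made from a stock of 10 mg in 1 mL EtOH diluted 1:1 (v/v) with Mueller-Hinton medium. The zone of inhibition was scored as 5–10 mm poor, 10–15 moderate, 15–20 good and 20–25 very good. Gentamycin and nystatin were the reference drugs. Strains were confirmed at the University of Botswana microbiology laboratory.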

[2] = tested on: Staphylococcus aureus; experiment: Antimicrobial activity against Staphylococcus aureus ATCC 25923 by agar well diffusion method; format: functional
[3] = tested on: Escherichia coli; experiment: Antimicrobial activity against Escherichia coli ATCC 8739 by agar well diffusion method; format: functional
[4] = tested on: Pseudomonas aeruginosa; experiment: Antimicrobial activity against Pseudomonas aeruginosa NCIMB 8295 by agar well diffusion method; format: functional
[5] = tested on: Bacillus subtilis; experiment: Antimicrobial activity against Bacillus subtilis NCIB 3610 by agar well diffusion method; format: functional; conditions: subsp. subtilis str. NCIB 3610
[6] = tested on: Candida albicans; experiment: Antifungal activity against Candida albicans by agar well diffusion method; format: functional
[7] = Antioxidant activity assessed as DPPH radical scavenging activity after 30 mins by spectrophotometry; format: physicochemical
Procedure, shortened: (§2)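 DPPH (0.51 mM in methanol) was mixed 1:1 by volume with the compound at several concentrations (100, 50, 25 … µg/mL range). Absorbance was read against a control, and % inhibition = (A0−As)/A0 ×100. Readings were taken at 30 min and 3 h, with ascorbic acid as the reference. Triplicate measurements.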

[8] = Antioxidant activity assessed as DPPH radical scavenging activity after 3 hrs by spectrophotometry; format: physicochemical; procedure, shortened: as §2
[9] = Metal chelating activity of the compound assessed as formation of iron complex after 20 mins by spectrophotometry; format: physicochemical
Procedure, shortened: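 Fe2+ chelation was measured by disruption of the o-phenanthroline–Fe2+ complex. O-phenanthroline (0.05% in methanol) and FeCl2 (0.1%) were mixed with the sample at various concentrations and held at room temperature for 20 min, then read at 510 nm. EDTA was the standard chelator. % chelation = (Acontrol−Asample)/Acontrol ×100, and IC50 came from plots of % chelation versus concentration. Triplicates.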

[10] = tested on: Staphylococcus aureus; experiment: Antimicrobial activity against Staphylococcus aureus ATCC 25923 assessed as zone of inhibition at 100 ug/ml by agar well diffusion method; format: functional; conditions: for zone of inhibition at 100 µg/mL: read-out: IZ; procedure, shortened: as §1
[11] = tested on: Escherichia coli; experiment: Antimicrobial activity against Escherichia coli ATCC 8739 assessed as zone of inhibition at 100 ug/ml by agar well diffusion method; format: functional; conditions: for zone of inhibition at 100 µg/mL: read-out: IZ; procedure, shortened: as §1
[12] = tested on: Pseudomonas aeruginosa; experiment: Antimicrobial activity against Pseudomonas aeruginosa NCIMB 8295 assessed as zone of inhibition at 100 ug/ml by agar well diffusion method; format: functional; conditions: for zone of inhibition at 100 µg/mL: read-out: IZ; procedure, shortened: as §1
[13] = tested on: Bacillus subtilis; experiment: Antimicrobial activity against Bacillus subtilis NCIB 3610 assessed as zone of inhibition at 100 ug/ml by agar well diffusion method; format: functional; conditions: for Activity: subsp. subtilis str. NCIB 3610; for zone of inhibition at 100 µg/mL: subsp. subtilis str. NCIB 3610, read-out: IZ; procedure, shortened: as §1

Compound	Activity [1]	MIC [2]	MIC [3]	MIC [4]	MIC [5]	MIC [6]	IC50 [7]	IC50 [8]	IC50 [9]	Activity [10]	Activity [11]	Activity [12]	Activity [13]	zone of inhibition at 100 µg/mL [1]	zone of inhibition at 100 µg/mL [10]	zone of inhibition at 100 µg/mL [11]	zone of inhibition at 100 µg/mL [12]	zone of inhibition at 100 µg/mL [13]
CCOC(=O)C1C(=O)C=C(c2ccc(OC)cc2OC)CC1c1cccc([N+](=O)[O-])c1 (centres undefined)	inactive	inactive	inactive	inactive	inactive	inactive	195.65 µg/mL (≈ 460 µM)	95.43 µg/mL (≈ 224 µM)	1006.67 µg/mL (≈ 2370 µM)	inactive	inactive	inactive	inactive					
CCOC(=O)C1C(=O)C=C(c2ccc(Br)cc2)CC1c1cccc([N+](=O)[O-])c1 (centres undefined)	inactive	inactive	inactive	inactive	inactive	inactive	409.1 µg/mL (≈ 921 µM)	409.1 µg/mL (≈ 921 µM)	1148.57 µg/mL (≈ 2590 µM)	inactive	inactive	inactive	inactive					
O=C1ON=C2C=C(c3cccs3)CC(c3cccc([N+](=O)[O-])c3)C12 (centres undefined)		2.5 µg/mL (≈ 7.35 µM)	2.5 µg/mL (≈ 7.35 µM)	2.5 µg/mL (≈ 7.35 µM)	1.25 µg/mL (≈ 3.67 µM)	1.25 µg/mL (≈ 3.67 µM)	309.29 µg/mL (≈ 909 µM)	197.78 µg/mL (≈ 581 µM)	675.67 µg/mL (≈ 1990 µM)					15 mm	12 mm	13 mm	11 mm	14 mm
CCOC(=O)C1C(=O)C=C(c2ccccc2)CC1c1cccc([N+](=O)[O-])c1 (centres undefined)	inactive	inactive	inactive	inactive	inactive	inactive	165.21 µg/mL (≈ 452 µM)	143.6 µg/mL (≈ 393 µM)	1028.57 µg/mL (≈ 2820 µM)	inactive	inactive	inactive	inactive					
O=C(/C=C/c1cccc([N+](=O)[O-])c1)c1ccc(Br)cc1							170 µg/mL (≈ 512 µM)	122.8 µg/mL (≈ 370 µM)	202.56 µg/mL (≈ 610 µM)									
O=C(O)CN(CCN(CC(=O)O)CC(=O)O)CC(=O)O [EDETIC ACID]									50.98 µg/mL (≈ 174 µM)									
COc1ccc(C2=CC3=NOC(=O)C3C(c3cccc([N+](=O)[O-])c3)C2)cc1 (centres undefined)	inactive	inactive	inactive	inactive	2.5 µg/mL (≈ 6.86 µM)	inactive	258.75 µg/mL (≈ 710 µM)	118.69 µg/mL (≈ 326 µM)	704.31 µg/mL (≈ 1930 µM)	inactive	inactive	inactive						12 mm
COc1ccc(C2=CC3=NNC(=O)C3C(c3cccc([N+](=O)[O-])c3)C2)c(OC)c1 (centres undefined)	inactive	inactive	inactive	inactive	2.5 µg/mL (≈ 6.35 µM)	inactive	88.75 µg/mL (≈ 226 µM)	39.67 µg/mL (≈ 101 µM)	84.39 µg/mL (≈ 215 µM)	inactive	inactive	inactive						9 mm
O=C(/C=C/c1cccc([N+](=O)[O-])c1)c1ccc(O)cc1							92.75 µg/mL (≈ 344 µM)	40.67 µg/mL (≈ 151 µM)	84.09 µg/mL (≈ 312 µM)									
O=C(/C=C/c1cccc([N+](=O)[O-])c1)c1ccccc1							165.21 µg/mL (≈ 652 µM)	112.5 µg/mL (≈ 444 µM)	104.76 µg/mL (≈ 414 µM)									
O=C1NN=C2C=C(c3ccccc3)CC(c3cccc([N+](=O)[O-])c3)C12 (centres undefined)	inactive	2.5 µg/mL (≈ 7.5 µM)	inactive	inactive	2.5 µg/mL (≈ 7.5 µM)	inactive	98.53 µg/mL (≈ 296 µM)	59.5 µg/mL (≈ 178 µM)	93.04 µg/mL (≈ 279 µM)		inactive	inactive			12 mm			13 mm
COc1ccc(C(=O)/C=C/c2cccc([N+](=O)[O-])c2)c(OC)c1							133.57 µg/mL (≈ 426 µM)	96.22 µg/mL (≈ 307 µM)	95.13 µg/mL (≈ 304 µM)									
GENTAMICIN		< 0.02 µg/mL	< 0.02 µg/mL	< 0.02 µg/mL	< 0.02 µg/mL													
O=C1NN=C2C=C(c3cccs3)CC(c3cccc([N+](=O)[O-])c3)C12 (centres undefined)		2.5 µg/mL (≈ 7.37 µM)	2.5 µg/mL (≈ 7.37 µM)	2.5 µg/mL (≈ 7.37 µM)	0.313 µg/mL (≈ 0.922 µM)	0.313 µg/mL (≈ 0.922 µM)	100.61 µg/mL (≈ 296 µM)	63.78 µg/mL (≈ 188 µM)	86.96 µg/mL (≈ 256 µM)					23 mm	9 mm	11 mm	10 mm	22 mm
O=C1NN=C2C=C(c3ccc(Br)cc3)CC(c3cccc([N+](=O)[O-])c3)C12 (centres undefined)		2.5 µg/mL (≈ 6.06 µM)	inactive	inactive	2.5 µg/mL (≈ 6.06 µM)	2.5 µg/mL (≈ 6.06 µM)	103.6 µg/mL (≈ 251 µM)	77.89 µg/mL (≈ 189 µM)	106.36 µg/mL (≈ 258 µM)		inactive	inactive		10 mm	13 mm			13 mm
COc1ccc(C(=O)/C=C/c2cccc([N+](=O)[O-])c2)cc1							135.27 µg/mL (≈ 478 µM)	92.46 µg/mL (≈ 326 µM)	97.32 µg/mL (≈ 344 µM)									
CCOC(=O)C1C(=O)C=C(c2cccs2)CC1c1cccc([N+](=O)[O-])c1 (centres undefined)		inactive	inactive	inactive	2.5 µg/mL (≈ 6.73 µM)	2.5 µg/mL (≈ 6.73 µM)	208.95 µg/mL (≈ 563 µM)	133.66 µg/mL (≈ 360 µM)	1030.56 µg/mL (≈ 2770 µM)	inactive	inactive	inactive		8 mm				12 mm
CCOC(=O)C1C(=O)C=C(c2ccc(O)cc2)CC1c1cccc([N+](=O)[O-])c1 (centres undefined)		inactive	inactive	inactive	2.5 µg/mL (≈ 6.56 µM)	2.5 µg/mL (≈ 6.56 µM)	175 µg/mL (≈ 459 µM)	86.67 µg/mL (≈ 227 µM)	1014 µg/mL (≈ 2660 µM)	inactive	inactive	inactive		13 mm				12 mm
O=C(/C=C/c1cccc([N+](=O)[O-])c1)c1cccs1							112.29 µg/mL (≈ 433 µM)	90.73 µg/mL (≈ 350 µM)	1029.41 µg/mL (≈ 3970 µM)									
NYSTATIN						< 0.02 µg/mL												
O=C1O[C@H]([C@@H](O)CO)C(O)=C1O [ASCORBIC ACID]							37.78 µg/mL (≈ 215 µM)	25.26 µg/mL (≈ 143 µM)										
